This passage reports Stereotypy score, Control and IC50 results from ChEMBL document CHEMBL1123002, “Resolution of 5,6-dihydroxy-2-(N,N-di-n-propylamino)tetralin in relation to the structural and stereochemical requirements for centrally acting dopamine agonists” (J Med Chem, 1985).

As usually defined, the IC50 is the midpoint of a concentration-inhibition curve.

Experiment [1] concerns Rattus norvegicus. The experiment in a line: In vivo dopaminergic activity was assessed by scoring stereotyped behavior in rats at dose 10 umol/kg. It counts as functional. In a few lines:
(§1)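 Rats dosed ip with drug in saline containing 0.1% sodium bisulfite. Stereotyped behaviour scored over 30 min after injection by a published rating method.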

The subject of experiment [2] is Rattus norvegicus. The experiment in a line: In vivo dopaminergic activity was assessed by measuring the decrease of DA metabolite (HVA) levels in rat brain at dose 5 umol/kg. It counts as functional. The arrangement: scale not given: the % may be the effect or the level left. The gist of the method:
(§2)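 Female Wistar-derived rats (160–220 g) given drug ip in saline with 0.1% sodium bisulfite. Killed by decapitation 40 min later. Striata dissected, frozen on dry ice, stored at -80 °C, then homogenized in 0.1 M perchloric acid and centrifuged. DA, HVA and DOPAC in the supernatant measured by Sephadex G10 cleanup and reverse-phase HPLC with amperometric detection, compared against controls.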

For experiment [3], the system named is Rattus norvegicus. The experiment in a line: In vivo dopaminergic activity was assessed by measuring the decrease of DA metabolite (DOPAC) levels in rat brain at dose 10 umol/kg. It counts as functional. Set-up: scale not given: the % may be the effect or the level left. The gist of the method:
as §2

Experiment [4] concerns Rattus norvegicus. Briefly: In vivo dopaminergic activity was assessed by scoring stereotyped behavior in rats at dose 5 umol/kg. It counts as functional. In a few lines: as §1
Experiment [5] concerns Rattus norvegicus. Briefly: In vivo dopaminergic activity was assessed by measuring the decrease of DA […] levels in rat brain at dose 5 umol/kg. It counts as functional. The arrangement: scale not given: the % may be the effect or the level left. In a few lines:
as §2

The test system of experiment [6] is Rattus norvegicus. Briefly: In vivo dopaminergic activity was assessed by measuring the decrease of DA metabolite (HVA) levels in rat brain at dose 0.5 umol/kg. In kind it is functional. Set-up: scale not given: the % may be the effect or the level left. In a few lines:
as §2

Experiment [7] deals with Rattus norvegicus. The experiment in a line: In vivo dopaminergic activity was assessed by measuring the decrease of DA metabolite (HVA) levels in rat brain at dose 10 umol/kg. In kind it is functional. The arrangement: scale not given: the % may be the effect or the level left. In a few lines:
as §2

Experiment [8] concerns Rattus norvegicus. The experiment in a line: In vivo dopaminergic activity was assessed by measuring the decrease of DA metabolite (DOPAC) levels in rat brain at dose 0.5 umol/kg. In kind it is functional. Set-up: scale not given: the % may be the effect or the level left. The gist of the method: as §2
The subject of experiment [9] is Rattus norvegicus. Briefly: In vivo dopaminergic activity was assessed by scoring stereotyped behavior in rats at dose 0.5 umol/kg. In kind it is functional. In a few lines: as §1
Experiment [10] deals with Rattus norvegicus. Briefly: In vivo dopaminergic activity was assessed by measuring the decrease of DA […] levels in rat brain at dose 10 umol/kg. The arrangement: scale not given: the % may be the effect or the level left. It counts as functional. In a few lines: as §2
Experiment [11] has as its system Rattus norvegicus. The experiment in a line: In vivo dopaminergic activity was assessed by measuring the decrease of DA […] levels in rat brain at dose 0.5 umol/kg. It counts as functional. Set-up: scale not given: the % may be the effect or the level left. In a few lines: as §2
Experiment [12] relates to Rattus norvegicus. Briefly: In vivo dopaminergic activity was assessed by measuring the decrease of DA metabolite (DOPAC) levels in rat brain at dose 5 umol/kg. In kind it is functional. The arrangement: scale not given: the % may be the effect or the level left. In a few lines: as §2
Experiment [13] concerns the target Dopamine receptor. Briefly: Inhibitory activity against [3H]NPA binding (0.45) to dopamine receptor in striata of female wistar rats. In kind it is protein assay. In a few lines: (§3)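 Rat striatal membranes prepared in 15 mM Tris-HCl with 1 mM EDTA and 0.01% ascorbate, pH 7.5, washed by repeated 35000g spins. Incubated in triplicate for 30 min at 25 °C with 0.46 nM [³H]NPA and competitor over 10⁻¹¹–10⁻⁵ M. Nonspecific binding defined with 10⁻⁶ M (+)-butaclamol. Bound label collected on GF/B filters and counted by scintillation. IC50 from log-probit analysis of at least three determinations.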

In experiment [14] the test system is Rattus norvegicus. The experiment in a line: In vivo dopaminergic activity was assessed by measuring the decrease of DA […] levels in rat brain at dose 0.25 umol/kg. In kind it is functional. Set-up: scale not given: the % may be the effect or the level left. The gist of the method: as §2
In experiment [15] the test system is Rattus norvegicus. Briefly: In vivo dopaminergic activity was assessed by measuring the decrease of DA metabolite (DOPAC) levels in rat brain at dose 0.25 umol/kg. The arrangement: scale not given: the % may be the effect or the level left. In kind it is functional. In a few lines: as §2
Experiment [16] has as its system Rattus norvegicus. The experiment in a line: In vivo dopaminergic activity was assessed by measuring the decrease of DA metabolite (HVA) levels in rat brain at dose 0.25 umol/kg. In kind it is functional. Set-up: scale not given: the % may be the effect or the level left. In a few lines: as §2
For experiment [17], the system named is Rattus norvegicus. Briefly: In vivo dopaminergic activity was assessed by scoring stereotyped behavior in rats at dose 0.25 umol/kg. In kind it is functional. In a few lines: as §1
The target of experiment [18] is Dopamine receptor. Briefly: Inhibitory activity against [3H]NPA binding (0.45) to dopamine receptors in striata of female wistar rats. It counts as protein assay. In a few lines:
as §3

For the compound `CCCN(CCC)C1CCc2c(ccc(O)c2O)C1` (single isomer, unassigned; (+)), the results for the Stereotypy score in the experiment with Rattus norvegicus [1], in the experiment on Rattus norvegicus [4] and with Rattus norvegicus [9] were 3, 3 and 0, respectively. Also, the Control with Rattus norvegicus [2] is listed as less than 48.6%; in the experiment with Rattus norvegicus [3], less than 60.1%; in the experiment with Rattus norvegicus [5], 115%; in the experiment with Rattus norvegicus [6], 86.5%; with Rattus norvegicus [7], less than 41.2%; with Rattus norvegicus [8] it was 93.3%. Also, the Control in the experiment on Rattus norvegicus [10] is less than 125.8%; in the experiment on Rattus norvegicus [11], 109.4%; in the experiment on Rattus norvegicus [12] it was 68.9%. This compound returned an IC50 on Dopamine receptor [13] of 400 nM.
As to `CCCN(CCC)C1CCc2c(ccc(O)c2O)C1` (single isomer, unassigned; (-)), the Control in the experiment with Rattus norvegicus [14] is 98.4%; in the experiment on Rattus norvegicus [6], less than 42.6%; with Rattus norvegicus [15], less than 53.7%; with Rattus norvegicus [8], less than 58%; with Rattus norvegicus [16], less than 42.5%; in the experiment with Rattus norvegicus [11], 114.2%. The Stereotypy score in the experiment on Rattus norvegicus [9] and in the experiment on Rattus norvegicus [17] was 4 each time. On Dopamine receptor [13], this compound registered an IC50 of 2.5 nM.
`CCCN(CCC)C1CCc2c(ccc(O)c2O)C1` (racemic): the Control is 103% in the experiment on Rattus norvegicus [14]; 47.6% in the experiment on Rattus norvegicus [6]; 61% in the experiment with Rattus norvegicus [15]; 58.5% in the experiment on Rattus norvegicus [8]; 36.2% in the experiment on Rattus norvegicus [16]; 114.9% with Rattus norvegicus [11]. The compound further showed an IC50 on Dopamine receptor [18] of 4 nM.
